Data on one compound can be found in ChEMBL document CHEMBL1124344, “5-Piperazinylalkyl-2(3H)-oxazolones with neuroleptic activity” (J Med Chem, 1989).

SMILES strings stand for the structures.

The nature of data set [1]: Lethal dose in mice (LD50) following i.p. dosing. The data set is classed as toxicity, organism-based. To be noted: mouse, in vivo, ip. The procedure, abridged: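 Acute toxicity tested in mice by the intraperitoneal route. LD50 is the dose killing 50% of treated mice, computed by Finney probit analysis; values are approximate.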
For data set [2], the system named is Rattus norvegicus. The data set is described as follows: Antagonistic activity against apomorphine-induced stereotypy in rats, by administering perorally at a dose of 400 mg/kg. The class given is functional. Particulars: route oral. In short, it runs like this: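 Male rats fasted overnight and given oral doses in arabic gum suspension (10 mL/kg) 1 h, or 1 and 5 h, before challenge. Apomorphine 3 mg/kg iv, with stereotypy observed 20 min later. ED50 is the dose inhibiting stereotypy in 50% of rats, per Janssen's method. Parenthetical entries give the maximal dose and percent activity.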

For data set [3], the system named is Rattus norvegicus. The data set is described as follows: Activity to evoke catalepsy in rats, by administering perorally at a dose of 150 mg/kg. The data set is classed as functional. Particulars: route oral. In short, it runs like this:
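Rats fasted overnight and given oral doses in arabic gum suspension (10 mL/kg), 1 h before screening or 1 and 5 h before profile testing. Forelegs placed on a horizontal bar 7 cm high, three times at 5-min intervals. Immobility of at least 15 s counts as catalepsy. ED50 is the dose giving catalepsy in 50% of rats, by probit analysis. Parenthetical entries give the maximal dose and percent activity.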

Data set [4] relates to Mus musculus. The data set is described as follows: Inhibition of amphetamine-induced hypermobility in mice following p.o. administration. The data set is classed as functional. Particulars: po. In short, it runs like this:
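Compounds were given orally to male mice (gum arabic suspension, 10 mL/kg, fasted) in groups of five. Amphetamine 4 mg/kg ip followed 30 min later. After another 10 min, motility was recorded for 15 min with a photocell actophotometer. ED50, by probit analysis, is the dose giving 50% reduction against controls.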

Data set [5] deals with Mus musculus. Briefly: Inhibition of spontaneous motor activity in mice, by administering perorally. To be noted: po. The data set is classed as functional. In short, it runs like this: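 Mice in groups of five were dosed orally with gum arabic suspensions at 10 mL/kg after an overnight fast, with a vehicle control group. Locomotion was counted for 10 min in a photocell activity cage, in at least two groups per dose. ED50, by probit analysis, is the dose giving 50% inhibition against controls.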

For the compound `Oc1nc(-c2ccc(Cl)cc2)c(CCN2CCN(c3ccccc3)CC2)o1`, the LD50 – broadly, the dose expected to kill half of the subjects tested – in data set [1] was > 1000 mg/kg. For the same compound, the inhibition in vivo – broadly, the relative decrease from the control value, in per cent – at 400 mg/kg in the data set on Rattus norvegicus [2] is 0%. Besides, the inhibition in vivo at 150 mg/kg with Rattus norvegicus [3] amounted to 0%. For the same compound, the ED50 (usually the midpoint of the dose-response relation) in the data set with Mus musculus [4] worked out at 4.7 mg/kg; in the data set with Mus musculus [5], 3 mg/kg.
